Experimental data from paper PMC10461461 (Protein Science : A Publication of the Protein Society, 2023).
Marks after values point to notes of the source that are not given here. Where no end group is shown, it is not given here.

Key:
[1] = tested on: HSC3 cells expressing PTPRJ ectopically; experiment: Cell viability assay; format: cell-based, human; conditions: 72 h recovery, MTT, n = 9
Method in brief: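 HSC3 cells engineered to express wild-type PTPRJ, grown in high-glucose DMEM with 10% FBS at 37°C and 5% CO₂, seeded at 5000 cells/well overnight. Peptide in serum-free medium for 5 min at 37°C. Medium then acidified to target pH with citric acid-buffered medium (pH 2.0) for 10 min. Cells washed, then 72 h recovery in complete DMEM. MTT read-out, normalized to medium-only pH 7.4 cells. […]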

HSC3 cells = experiment: Lactate dehydrogenase release assay; format: cell-based, human; conditions: 10 μM, 1 h, pH 7.4, 5.5 or 5.0, mean ± S.D., n = 3
[2] = Solubility in aqueous buffer; format: physicochemical; conditions: peptides solubilized to 20 μM in 5 mM sodium phosphate pH 8.0
[3] = tested on: HSC3 cells ectopically expressing PTPRJ; experiment: Wound healing scratch assay; format: cell-based, human; conditions: 10 μM, 10 min, n = 8-11
Method in brief: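 PTPRJ-expressing HSC3 monolayers, confluent at 24 h, serum-starved 2 h. Peptide added in serum-free medium at pH 7.4 (5 min, 37°C), then pH lowered with citrate-buffered medium (pH 2.0) to reach final concentration; 10 min exposure. Monolayer scratched, then complete medium with EGF 50 ng/mL, 37°C, 10 h. Closure taken as percent area change from start to end, normalized to cells treated at pH 7.4.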

[4] = tested on: EGFR phosphorylation (Tyr-1068 and Tyr-1173) in HSC3 cells expressing wild-type PTPRJ; experiment: EGFR Tyr phosphorylation level by immunoblotting; format: cell-based, human; conditions: 10 μM, 10 min, indicated pHs (7.4, 5.5, 5.0), then EGF
Method in brief: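 HSC3 cells engineered to express wild-type PTPRJ, seeded and grown overnight, then serum-starved 2 h. Peptide in serum-free medium for 5 min at 37°C; medium acidified with citrate-buffered medium (pH 2.0) to reach final 10 μM; 10 min at 37°C; then EGF 10 ng/mL for 10 min. Lysates immunoblotted for pY1068, pY1173 and total EGFR; chemiluminescence; densitometric phospho/total ratio, mean values.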

[5] = tested on: HSC3 cells ectopically expressing PTPRJ; conditions: 10 μM, 1-h treatment; ref Bloch et al., 2019; cited from earlier work
[6] = tested on: EGFR phosphorylation (Tyr-1068 and Tyr-1173) in HSC3 cells expressing wild-type PTPRJ; conditions: 10 μM, 1-h treatment; ref Bloch et al., 2019; cited from earlier work
[7] = pH at which 50% of peptides are in the α-helical membrane inserted state; ref Vasquez-Montes et al. (2018); cited from earlier work
[8] = Tryptophan fluorescence emission maximum; format: physicochemical; conditions: POPC LUVs, pH 8.0 and pH 4.0, Trp fluorescence

Question: For DDTTLLLLSEIGAGMWVSLVELIADADEG [hybrid7], which cell viability ([1]; pH 5.5, 10 μM, 10 min treatment) is on record?
Answer: Its cell viability is 20%.

Question: And the “release of LDH (membrane integrity)” value (HSC3 cells)?
Answer: The value was “Neither hybrid7 nor low pH treatment causes a significant release of LDH”.

Question: What about the “solubility in aqueous buffer” value [2] of the same sequence?
Answer: Its value is “readily soluble in aqueous buffer”.

Question: For “DDTTLLLLSEIGLGMWVSLVELIADADEG [hybrid7‐control]”, which “decrease / inhibition in cell migration (wound closure)” value ([3]; pH 5.0, EGF 50 ng/mL 10 h) is on record?
Answer: Its value is 30%.

Question: And the “effect on cell migration (wound closure)” value ([3]; pH 5.5, EGF 50 ng/mL 10 h)?
Answer: The value was “does not result in any effect”.

Question: What about the “effect on cell viability” value ([1]; pH 7.4 or 5.5, 10 min treatment) of the same sequence?
Answer: The value was “had no effect at either high or acidic pH”.

Question: What about the “change in EGFR phosphorylation level” value [4] of the same sequence?
Answer: Its value is “no changes in phosphorylation level”.

Question: What does the source list for “KKTTLLLL S SIG A IMW V SLVCLIAVKGSNKK [RJbinder]”?
Answer: decrease in cell migration [5]: 20%; decrease in phosphorylation at Tyr-1068 and Tyr-117 [6]: 20%–30%

Question: With “AAEQNPIYWARYDWLFTTGLLLLDLALLVDADEGG [pHLIP(P20G)]” as the sequence, how does the pK50 [7] read?
Answer: The pK50 was 7.2 ^b.

Question: With “AAEQNPIYWARYDWLFTTPLLLLDLALLVDADEGG [pHLIP(WT‐Ala)]” as the sequence, how does the pK50 [7] read?
Answer: Its pK50 is 6.1 ^b.

Question: For “DDDDDDTTLLLLS DIGA IMWVSLVDLIADADEG [hybrid1]”, which “partitioning into the lipid bilayer” value [8] is on record?
Answer: The value was “does not partition into the lipid bilayer”.
